According to ChEMBL document CHEMBL1125205, “Phosphorus-containing inhibitors of HMG-CoA reductase. 2. Synthesis and biological activities of a series of substituted pyridines containing a hydroxyphosphinyl moiety” (J Med Chem, 1991):
One block for each molecule: values may come before it.

Columns and labels:
Rattus norvegicus [1] = species: Rattus norvegicus; assay: The compound was tested for inhibition of Cholesterol synthesis from [14C]- Acetate in hepatocytes of rats.; assay type: functional; settings: Hepatocyte, read-out: I 50
Procedure, shortened: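 Rat hepatocytes were freshly isolated by collagenase perfusion, 70-90% viable. Cells were suspended at 5 × 10^6 per 2.0 mL in Tris pH 7.4 incubation medium with cofactors; DMSO was ≤1.0% final. Incubation was with [14C]acetate (2 µCi/mL) for 2.0 h at 37 °C. Lipids were extracted by Bligh-Dyer and the percent of label in the cholesterol peak was compared with controls. I50 from composite curves of two or more studies.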

[2] = It is the ratio of I50 fibroblasts to that of I50 hepatocytes.; assay type: functional, Hepatocyte
Procedure, shortened: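 Selectivity is the ratio of I50 in human skin fibroblasts to I50 in freshly isolated rat hepatocytes. Each I50 came from [14C]acetate incorporation into cholesterol, measured as percent inhibition versus controls from composite dose-response data.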

Rattus norvegicus [3] = assay: The compound was tested in vivo for inhibition of Cholesterol Biosynthesis from [14C]- acetate in rat after intravenous administration.; assay type: functional
Procedure, shortened: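 Male Sprague-Dawley rats (200-300 g) were kept on a reverse light cycle. Salt forms were given iv into the tail vein in saline, 5 min before ip sodium [1-14C]acetate (25 µCi/100 g), dosed 2 h before mid-dark. Blood was taken 2 h after mid-dark. Read-out: 14C nonsaponifiable plasma lipid per mL versus controls, 4-5 rats/group. ED50 from log dose regressions, mean of ≥2 experiments.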

Homo sapiens = species: Homo sapiens; assay: The compound was tested for inhibition of Cholesterol synthesis from [14C]- Acetate in human skin fibroblasts; assay type: functional; settings: read-out: I 50
Procedure, shortened: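 Human skin fibroblasts (passage 7-27) were plated at 5 × 10^5 cells/well and cultured 18 h. Sterol synthesis was induced by 24 h in serum-free MEM with 1.0% fatty acid-free BSA. Cells were preincubated with compound for 30 min (DMSO ≤1.0%), then given sodium [1-14C]acetate at 2.0 µCi/mL for 4 h. Label in the extracted cholesterol peak was compared with controls. I50 from composite curves of ≥2 experiments.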

Rattus norvegicus [4] = assay: The compound was tested in vivo for inhibition of Cholesterol Biosynthesis from [14C]- acetate in rat after peroral administration.; assay type: functional; settings: po
[5] = target: T1, 3-hydroxy-3-methylglutaryl-coenzyme A reductase (Rattus norvegicus, UniProt P51639); assay: In vitro for inhibition of rat HMG-CoA reductase.; settings: read-out: I50
T1 sequence (P51639 whole entry): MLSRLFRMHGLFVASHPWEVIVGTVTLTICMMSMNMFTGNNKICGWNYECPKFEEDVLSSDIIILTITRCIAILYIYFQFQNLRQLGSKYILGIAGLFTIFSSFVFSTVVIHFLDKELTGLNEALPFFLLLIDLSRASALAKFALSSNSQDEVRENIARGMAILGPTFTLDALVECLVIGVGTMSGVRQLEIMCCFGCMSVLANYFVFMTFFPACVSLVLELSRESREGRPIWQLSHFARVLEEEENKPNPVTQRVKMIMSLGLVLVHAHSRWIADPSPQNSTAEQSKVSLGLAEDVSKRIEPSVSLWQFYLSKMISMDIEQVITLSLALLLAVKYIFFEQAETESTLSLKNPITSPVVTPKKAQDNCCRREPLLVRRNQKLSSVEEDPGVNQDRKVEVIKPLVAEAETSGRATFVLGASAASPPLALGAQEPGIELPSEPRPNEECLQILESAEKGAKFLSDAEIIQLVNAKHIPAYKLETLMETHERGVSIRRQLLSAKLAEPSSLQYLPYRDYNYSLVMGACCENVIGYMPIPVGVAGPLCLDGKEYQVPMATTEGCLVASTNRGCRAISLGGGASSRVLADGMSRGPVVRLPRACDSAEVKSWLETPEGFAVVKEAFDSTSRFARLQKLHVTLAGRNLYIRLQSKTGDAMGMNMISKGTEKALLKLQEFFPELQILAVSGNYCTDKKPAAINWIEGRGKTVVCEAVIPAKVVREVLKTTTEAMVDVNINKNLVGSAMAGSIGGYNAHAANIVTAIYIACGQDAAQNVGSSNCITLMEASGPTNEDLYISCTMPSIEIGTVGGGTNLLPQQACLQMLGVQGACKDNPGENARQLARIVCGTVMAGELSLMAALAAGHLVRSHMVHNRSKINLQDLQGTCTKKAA
Procedure, shortened: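 Enzyme source: hepatic microsomes from cholestyramine-fed Sprague-Dawley rats. Final assay conditions: 0.04 M potassium phosphate pH 7.2, KCl, sucrose, EDTA, 10 mM DTT, 1% DMSO, 50-200 µg microsomal protein. Microsomes were preincubated with 2.7 mM NADPH for 15 min at 37 °C, then with compound for 15 min. 100 µM 14C-[D,L]-HMG-CoA was then added for 20 min at 37 °C. Read-out: 14C-mevalonate, corrected by 3H-mevalonate recovery. I50 taken from composite dose-response regressions, 2-5 experiments.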

SMILES: CC(C)c1nc(-c2ccccc2)cc(-c2ccc(F)cc2)c1C#CP(=O)([O-])C[C@H](O)CC(=O)[O-].[Li+].[Li+]
- IC50 (Rattus norvegicus [1]): 0.197 µM
- Selectivity [2]: 47
- ED50 (Rattus norvegicus [3]): 0.47 mg/kg
- IC50 (Homo sapiens): 9.3 µM
- ED50 (Rattus norvegicus [4]): 3.9 mg/kg
- IC50 [5]: 0.062 µM

SMILES: Cc1c(-c2ccccc2)nc(C(C)C)c(/C=C/P(=O)([O-])C[C@H](O)CC(=O)[O-])c1-c1ccc(F)cc1.[Na+].[Na+]
- IC50 (Rattus norvegicus [1]): 0.26 µM
- Selectivity [2]: 7.7
- ED50 (Rattus norvegicus [3]): 0.1 mg/kg
- IC50 (Homo sapiens): 2 µM
- ED50 (Rattus norvegicus [4]): 0.46 mg/kg
- IC50 [5]: 0.0012 µM

SMILES: CC(C)c1nc(C(C)(C)C)cc(-c2ccc(F)cc2)c1C#CP(=O)([O-])C[C@H](O)CC(=O)[O-].[Na+].[Na+]
- IC50 (Rattus norvegicus [1]): 0.556 µM
- Selectivity [2]: 4.3
- ED50 (Rattus norvegicus [3]): 0.7 mg/kg
- IC50 (Homo sapiens): 2.4 µM
- ED50 (Rattus norvegicus [4]): 3.5 mg/kg
- IC50 [5]: 0.0061 µM

SMILES: Cc1c(-c2ccccc2)nc(C(C)C)c(C#CP(=O)([O-])C[C@H](O)CC(=O)[O-])c1-c1ccc(F)cc1.[Li+].[Li+]
- IC50 (Rattus norvegicus [1]): 0.081 µM
- Selectivity [2]: 140
- ED50 (Rattus norvegicus [3]): 0.13 mg/kg
- IC50 (Homo sapiens): 11.3 µM
- ED50 (Rattus norvegicus [4]): 3.1 mg/kg
- IC50 [5]: 0.0045 µM

More lines, main results first:

- IC50 [5]: 0.00055 µM
SMILES: CCc1c(-c2ccccc2)nc(C(C)C)c(/C=C/P(=O)([O-])C[C@H](O)CC(=O)[O-])c1-c1ccc(F)cc1.[Na+].[Na+]
- IC50 (Rattus norvegicus [1]): 0.241 µM
- Selectivity [2]: 19.5
- ED50 (Rattus norvegicus [3]): 0.2 mg/kg
- IC50 (Homo sapiens): 4.7 µM
- ED50 (Rattus norvegicus [4]): > 10 mg/kg

- IC50 [5]: 0.0019 µM
SMILES: CC(C)c1nc(-c2ccccc2)cc(-c2ccc(F)cc2)c1/C=C/P(=O)([O-])C[C@H](O)CC(=O)[O-].[Li+].[Li+]
- IC50 (Rattus norvegicus [1]): 0.077 µM
- Selectivity [2]: 26
- ED50 (Rattus norvegicus [3]): 0.22 mg/kg
- IC50 (Homo sapiens): 2 µM
- ED50 (Rattus norvegicus [4]): 21.4 mg/kg
